Columns and labels:
[1] = biological target: Serine/threonine-protein kinase pim-1 (Homo sapiens) (UniProt P11309); test: Inhibition of Pim-1 assessed as residual enzyme activity at 1 uM relative to untreated control
[2] = biological target: Serine/threonine-protein kinase pim-2 (Homo sapiens) (UniProt Q9P1W9); test: Inhibition of Pim-2 assessed as residual enzyme activity at 1 uM relative to untreated control
[3] = biological target: Serine/threonine-protein kinase pim-3 (Homo sapiens) (UniProt Q86V86); test: Inhibition of Pim-3 assessed as residual enzyme activity at 1 uM relative to untreated control
[4] = biological target: Serine/threonine-protein kinase pim-1 (Homo sapiens) (UniProt P11309); test: Inhibition of Pim-1 assessed as residual enzyme activity at 10 uM relative to untreated control
[5] = biological target: Serine/threonine-protein kinase pim-2 (Homo sapiens) (UniProt Q9P1W9); test: Inhibition of Pim-2 assessed as residual enzyme activity at 10 uM relative to untreated control
[6] = biological target: Serine/threonine-protein kinase pim-3 (Homo sapiens) (UniProt Q86V86); test: Inhibition of Pim-3 assessed as residual enzyme activity at 10 uM relative to untreated control
[7] = test system: PC-3; test: Antiproliferative activity against human PC3 cells after 48 hrs by resazurin dye reduction assay; format: functional, cell-based; details: PC-3, 48 h
Method in brief: (§1)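 Cells (human fibroblast primary culture, or PC3, DU145 or PA1 cancer lines) were kept as monolayers in Glutamax MEM with Earle's salts, 10% FCS, pyruvate, nonessential amino acids and gentamicin, at 37 °C in 5% CO2. 5×10^3 cells/well adhered for 16 h, then had 48 h continuous drug exposure (20 mM DMSO stock). Resazurin 25 µg/mL for 1 h; fluorescence ex 530/em 590 nm. IC50 from blank-corrected concentration–survival curves versus control wells.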

[8] = test system: DU-145; test: Antiproliferative activity against human DU145 cells after 48 hrs by resazurin dye reduction assay; format: functional, cell-based; details: DU-145, 48 h; method in brief: as §1
[9] = test system: PA-1; test: Antiproliferative activity against human PA1 cells after 48 hrs by resazurin dye reduction assay; format: functional, cell-based; details: PA-1, 48 h; method in brief: as §1
[10] = Antiproliferative activity against human fibroblasts after 48 hrs by resazurin dye reduction assay; format: cell-based; details: Fibroblast; method in brief: as §1

Sequence of Serine/threonine-protein kinase pim-1 (Homo sapiens) (P11309 whole entry, looked up): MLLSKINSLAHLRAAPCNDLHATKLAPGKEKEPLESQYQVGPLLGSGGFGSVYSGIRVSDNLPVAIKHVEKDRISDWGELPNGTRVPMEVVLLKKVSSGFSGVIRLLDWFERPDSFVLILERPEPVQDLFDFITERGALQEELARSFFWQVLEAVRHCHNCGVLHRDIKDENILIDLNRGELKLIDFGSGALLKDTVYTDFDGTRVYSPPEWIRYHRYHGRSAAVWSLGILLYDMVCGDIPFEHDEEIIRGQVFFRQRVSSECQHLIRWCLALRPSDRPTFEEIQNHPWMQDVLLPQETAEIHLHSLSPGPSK
Sequence of Serine/threonine-protein kinase pim-2 (Homo sapiens) (Q9P1W9 whole entry, looked up): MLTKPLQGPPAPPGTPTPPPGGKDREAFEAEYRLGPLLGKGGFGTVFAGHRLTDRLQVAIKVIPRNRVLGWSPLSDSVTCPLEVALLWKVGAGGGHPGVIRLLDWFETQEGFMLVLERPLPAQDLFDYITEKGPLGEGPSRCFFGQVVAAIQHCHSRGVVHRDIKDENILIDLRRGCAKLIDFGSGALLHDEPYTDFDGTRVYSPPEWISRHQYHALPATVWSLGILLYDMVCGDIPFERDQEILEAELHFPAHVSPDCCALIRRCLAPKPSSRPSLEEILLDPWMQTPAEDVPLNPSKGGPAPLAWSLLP

Row | SMILES | Activity [1] | Activity [2] | Activity [3] | Activity [4] | Activity [5] | Activity [6] | IC50 [7] | IC50 [8] | IC50 [9] | IC50 [10]
1 | CCN(CC)C(=O)/C(=N\O)c1c[nH]c2c1ccc1c3ccccc3[nH]c12 | 80% | 62% | 74% | 41% | 27% | 21% |  |  |  | 
2 | O=Cc1c[nH]c2c1ccc1c3cc(-c4ccc(OC(F)(F)F)cc4)ccc3[nH]c12 | 68% | 73% | 77% | 29% | 70% | 31% |  |  |  | 
3 | OCCc1c[nH]c2c1ccc1c3ccccc3[nH]c12 | 90% | 69% | 72% | 35% | 50% | 21% |  |  |  | 
4 | O=C(c1c[nH]c2c1ccc1c3ccccc3[nH]c12)C(F)(F)F | 61% | 54% | 20% | 20% | 30% | 7% |  |  |  | 
5 | COc1cccc(-c2ccc3[nH]c4c(ccc5c(C=O)c[nH]c54)c3c2)c1 | 64% | 65% | 46% | 17% | 31% | 12% |  |  |  | 
6 | O=Cc1c[nH]c2c1ccc1c3cc(-c4ccc(-c5ccccc5)cc4)ccc3[nH]c12 | 69% | 67% | 77% | 39% | 70% | 48% |  |  |  | 
7 | O=S(=O)(c1ccccc1)n1ccc2ccc3c4ccccc4[nH]c3c21 | 83% | 65% | 102% | 61% | 62% | 64% |  |  |  | 
8 | O=Cc1c[nH]c2c1ccc1c3cc(-c4ccc(F)cc4)ccc3[nH]c12 | 65% | 72% | 54% | 15% | 55% | 15% |  |  |  | 
9 | O=Cc1c[nH]c2c1ccc1c3cc(-c4ccc(C(F)(F)F)cc4)ccc3[nH]c12 | 79% | 49% | 70% | 28% | 52% | 23% |  |  |  | 
10 | O=Cc1c[nH]c2c1ccc1c3cc(-c4ccc(F)cc4F)ccc3[nH]c12 | 39% | 59% | 26% | 6% | 32% | 6% |  |  |  | 
11 | NC(=O)c1c[nH]c2c1ccc1c3ccccc3[nH]c12 |  |  |  | 9% | 27% | 9% |  |  |  | 
12 | O=Cc1c[nH]c2c1ccc1c3cc(Br)ccc3[nH]c12 | 31% | 82% | 11% | 6% | 53% | 6% | 5.9 µM | 12.2 µM | 2.8 µM | 11 µM
13 | O=Cc1c[nH]c2c1ccc1c3cc(-c4ccccc4)ccc3[nH]c12 | 60% | 68% | 54% | 16% | 53% | 15% |  |  |  | 
14 | Brc1ccc2[nH]c3c(ccc4cc[nH]c43)c2c1 | 69% | 67% | 55% | 12% | 46% | 8% |  |  |  | 
15 | OCc1c[nH]c2c1ccc1c3ccccc3[nH]c12 | 72% | 46% | 68% | 28% | 47% | 18% |  |  |  | 

Source: ChEMBL document CHEMBL1154186, “Synthesis, kinase inhibitory potencies, and in vitro antiproliferative evaluation of new Pim kinase inhibitors” (J Med Chem, 2009)
